Test results published in publication PMC3855444 (Bioorganic & medicinal chemistry, 2013).

Each compound was assayed on hepatitis C virus (JFH-1). Settings: Huh7.5.1 cells infected with JFH-1 (MOI 0.05), HCV core protein at 72 h.
Type: cell-based
Outline: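 Huh7.5.1 cells (150,000 per well) were plated and infected with JFH-1 the next day at 0.05 focus forming units per cell. After 5 h the inoculum was replaced with fresh medium containing test compound at three concentrations chosen from the 72 h ATP-based cytotoxicity data. Lysates were harvested 72 h later, loaded at equal total protein, and probed for HCV core by Western blot.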

Row | Compound | anti-HCV activity upon methylation relative to the corresponding parent compound
1 | COc1cc(O)c2c(c1)O[C@H](c1ccc3c(c1)O[C@H](c1ccc(O)c(OC)c1)[C@@H](CO)O3)[C@@H](O)C2=O [compound 2, 7-O-Methylsilybin A] | retained
2 | COc1cc(O)c2c(c1)O[C@H](c1ccc3c(c1)O[C@@H](c1ccc(O)c(OC)c1)[C@H](CO)O3)[C@@H](O)C2=O [compound 4, 7-O-Methylsilybin B] | reduced
3 | COc1cc(O)c2c(c1)O[C@H](c1ccc3c(c1)O[C@H](CO)[C@@H](c1ccc(O)c(OC)c1)O3)[C@@H](O)C2=O [compound 6, 7-O-Methylisosilybin A] | reduced
4 | COc1cc(O)c2c(c1)O[C@H](c1ccc3c(c1)O[C@@H](CO)[C@H](c1ccc(O)c(OC)c1)O3)[C@@H](O)C2=O [compound 8, 7-O-Methylisosilybin B] | slight enhancement
5 | COc1cc(O)c2c(c1)O[C@H](c1cc(O)c3c(c1)[C@@H](CO)[C@H](c1ccc(O)c(OC)c1)O3)[C@@H](O)C2=O [compound 10, 7-O-Methylsilychristin] | improved anti-HCV activity
6 | COc1cc(O)c2c(c1)O[C@H](c1ccc(O)c3c1[C@@H](CO)[C@H](c1ccc(O)c(OC)c1)O3)[C@@H](O)C2=O [compound 12, 7-O-Methylisosilychristin] | improved anti-HCV activity

The compounds below were run on UDP-glucuronosyltransferase (UGT). Settings: 100 μM, HLM.
Type: in vitro ADME, human

Row | Compound | inhibition of UGT activity, parent versus methylated analogue, in words
7 | COc1cc(O)c2c(c1)O[C@H](c1ccc(O)c3c1[C@@H](CO)[C@H](c1ccc(O)c(OC)c1)O3)[C@@H](O)C2=O [compound 12, 7-O-Methylisosilychristin] | more potent than isosilychristin (11)
